Data: article PMC2651228 (Journal of medicinal chemistry, 2008)
Entries after “also recorded” stand apart in the source; their conditions may differ. One block for each compound: values may come before it.

Tests used:
[1] = biological target: Biotin-Grb2 SH2 domain (Homo sapiens, UniProt P62993); test: SPR direct binding, streptavidin-captured biotin-Grb2 SH2 domain; conditions: Biotin-Grb2, SA capture; reference line of the ratio
[2] = test system: PC3M cells; test: Cell migration in modified Boyden chambers, HGF-stimulated; format: cell-based; conditions: HGF 50 ng/ml
How it was run: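 PC3M cells pretreated with test compound for 24 h, then seeded at 200,000 cells per modified Boyden chamber. Migration stimulated with recombinant human HGF (50 ng/ml), with unstimulated cells run in parallel. Migrated cells counted by light microscopy in four fields (1 × 1.4 mm) per well, triplicate wells per condition. Means expressed as percent maximum ± standard deviation, with a dose-response series.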

[3] = test system: PAK1; test: PAK1 activation; format: cell-based; conditions: PC3M cells, 1 uM, 16 h
How it was run: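 PC3M cells serum-deprived and either treated with test compound (1 uM) or left untreated for 16 h. They were then left unstimulated or briefly stimulated with HGF (50 ng/mL) for set times. Lysates run on SDS-PAGE and immunoblotted with anti-phospho-PAK1 antibody, with total PAK1 immunoblot as loading control.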

[4] = test system: PAK1; test: PAK1 nuclear translocation; format: cell-based; conditions: PC3M cells, 16 h, relative to nuclear CREB
How it was run: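 PC3M cells treated with test compound for 16 h. Nuclear extracts prepared in high-salt buffer, resolved by SDS-PAGE and immunoblotted for PAK1, with CREB immunoblotted as reference.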

[5] = test system: PC3M cells; test: Lamellipodia formation at wound edge, phalloidin staining, PC3M; format: cell-based; conditions: HGF + 1 uM compound
[6] = test system: MDCK cells; test: Lamellipodia formation at wound edge, phalloidin staining, MDCK; format: cell-based, canine; conditions: HGF + 1 uM compound
[7] = test system: cell motility; conditions: cited from earlier work
[8] = test system: angiogenesis; conditions: cited from earlier work
[9] = test system: tumor metastasis; conditions: cited from earlier work
[10] = test system: Grb2-EGFR and Grb2-c-Met interactions; conditions: co-immunoprecipitation; cited from earlier work
[11] = test system: Grb2 and focal adhesion kinase (FAK); conditions: treatment of cells; cited from earlier work
[12] = biological target: Grb2 SH2 domain (Homo sapiens, UniProt P62993); test: SPR direct binding, amine-coupled Grb2 SH2 domain; conditions: for Ratio: Grb2, amine coupling, affinity relative to compound 2
Grb2 SH2 domain, sequence (P62993 60-152 limits assumed): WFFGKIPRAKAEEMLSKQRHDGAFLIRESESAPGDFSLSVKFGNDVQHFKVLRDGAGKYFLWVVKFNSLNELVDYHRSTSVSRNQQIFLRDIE

[13] = biological target: Grb2 (Homo sapiens, UniProt P62993); format: binding; conditions: SK-LMS-1 lysate; for Capture of Grb2 on compound-conjugated SA beads (anti-Grb2 immunoblot): compound 3 uM, washes 150-500 mM NaCl
How it was run: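 SK-LMS-1 cells serum-deprived 16 h, stimulated with recombinant human HGF (25 ng/ml) for 20 min and lysed in cold non-ionic detergent buffer. Biotinylated test compound (3 uM) incubated with lysate 1 h on ice. Streptavidin beads then mixed in 1 h at 4°C and washed 5 times in lysis buffer with increasing NaCl (150–500 mM). Read-out: SDS-PAGE and anti-Grb2 immunoblot.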

[14] = biological target: proteins of SK-LMS-1 cell lysates (Homo sapiens, UniProt P62993); format: binding; conditions: compound-conjugated SA beads, cell extracts
How it was run: (§1)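 Biotinylated test compound captured proteins from HGF-stimulated (25 ng/ml, 20 min) SK-LMS-1 detergent lysate on streptavidin beads, washed with 150–500 mM NaCl. Beads exchanged into 100 mM ammonium bicarbonate, reduced (10 mM DTT, 1 h, 51°C), alkylated (55 mM iodoacetamide, 45 min, 25°C) and trypsin-digested 6 h at 25°C. Acidified peptides analysed by nLC-ESI-MS/MS (ion trap, top-seven data-dependent) and searched against human NCBI database.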

[15] = test system: proteins of SK-LMS-1 cell lysates; format: binding, human; conditions: cell lysates; two or more unique peptides observed
How it was run: as §1

Biotin-Grb2 SH2 domain, sequence (P62993 60-152 limits assumed): as above

Compound: NC(=O)C[C@H](NC(=O)C1(NC(=O)[C@H](Cc2ccc(C(C(=O)O)C(=O)O)cc2)NC(=O)C(=O)O)CCCCC1)C(=O)NCCCc1cccc2ccccc12 [Compound 1]
Ratio [1]: 1 | Inhibition of cell migration (in words) [2]: Inhibition of cell migration | Steady state level of PAK1 autophosphorylation ([3]; no HGF): little effect | HGF-stimulated PAK1 activation ([3]; then HGF 50 ng/mL): completely inhibited | PAK1 nuclear translocation [4]: decreased PAK1 nuclear translocation | Actin reorganization and lamellipodia formation (phalloidin staining) [5]: markedly reduced phalloidin staining at the leading edge | Lamellipodia extension into the wound [6]: significantly reduced the area and distance that lamellipodia extended into the wound | Cell motility [7]: blocks cell motility in a dose dependent fashion; also recorded: can inhibit cell motility | Angiogenesis [8]: inhibit | Tumor metastasis in vivo [9]: inhibit | Grb2-EGFR and Grb2-c-Met interactions [10]: able to disrupt Grb2-EGFR and Grb2-c-Met interactions | HGF-stimulated physical association between Grb2 and FAK [11]: disrupts HGF-stimulated physical association between Grb2 and focal adhesion kinase (FAK)

Ratio [12]: 1 | Ratio [1]: 1
Compound: NC(=O)C[C@H](NC(=O)C1(NC(=O)[C@H](Cc2ccc(C(C(=O)O)C(=O)O)cc2)NC(=O)C(=O)O)CCCCC1)C(=O)NCCCc1cccc2c(O)cccc12 [Compound 2, 2-{4-[2-(1-(1S)-{2-Carbamoyl-1-[3-(5-hydroxy-naphthalen-1-yl)-propylcarbamoyl]-ethylcarbamoyl}-cyclohexylcarbamoyl)-2-(2S)-(oxalyl-amino)-ethyl]-phenyl}-malonic acid]

Ratio [12]: 3 | Capture of Grb2 on compound-conjugated SA beads (anti-Grb2 immunoblot) [13]: Grb2 was clearly retained
Compound: NC(=O)C[C@H](NC(=O)C1(NC(=O)[C@H](Cc2ccc(C(C(=O)O)C(=O)O)cc2)NC(=O)C(=O)O)CCCCC1)C(=O)NCCCc1cccc2c(OC(=O)CCCCCNC(=O)CCCC[C@@H]3SC[C@@H]4NC(=O)N[C@@H]43)cccc12 [Compound 3]
Inhibition of cell migration (in words) [2]: significant and potent inhibition of migration | Capture of Grb2 SH3 domain-associated proteins (immunoblot) ([13]; SA-bound compound): revealed the presence of Nck1, Nck2, Gab1 and Sos1 | Capture of Grb2 tryptic peptides (ESI-MS/MS) [14]: captured by compound 3-conjugated SA beads | Protein Name (identified by mass spectrometry, captured by streptavidin-immobilized 3, but not by streptavidin-immobilized 4) [15]: histone H2B family ^b; also recorded: ribosomal protein S23; also recorded: ribosomal protein L17; also recorded: ribosomal protein S17; also recorded: pyruvate kinase 3 ^a

Capture of Grb2 on compound-conjugated SA beads (anti-Grb2 immunoblot) [13]: did not capture Grb2 | Capture of Grb2 tryptic peptides (ESI-MS/MS) [14]: not by compound 4-conjugated beads
Compound: NC(=O)C[C@H](NC(=O)C1(NC(=O)[C@H](Cc2ccc(O)cc2)NC(=O)C(=O)O)CCCCC1)C(=O)NCCCc1cccc2c(OC(=O)CCCCCNC(=O)CCCC[C@@H]3SC[C@@H]4NC(=O)N[C@@H]43)cccc12 [Compound 4, (4R,5S,6S)-6-[5-(2-Oxo-hexahydro-thieno[3,4-d]imidazol-6-yl)-pentanoylamino]-hexanoic acid 5-{3-[3-carbamoyl-2-({1-[3-(4-hydroxy-phenyl)-2-(oxylyl-amino)-propionylamino]-cyclohexylcarbonyl}-amino)-propionylamino]-propyl}-naphthalen-1-yl ester]
Grb2 SH2 domain binding affinity (in words) ([12]; assay not stated): very poor Grb2 SH2 domain binding affinity | Inhibition of cell migration (in words) [2]: No inhibition of cell migration
